Test results from ChEMBL document CHEMBL2384995, “Discovery of highly potent triazole antifungal derivatives by heterocycle-benzene bioisosteric replacement” (Eur J Med Chem, 2013).
Converted amounts (≈) assume the structure as drawn.

What was measured:
[1] = Half life in Sprague-Dawley rat at 15 mg/kg, po by LC/MS/MS analysis; type: ADME, organism-based; set-up: dose 15 mg/kg, route oral; conditions: in vivo
In short: (§1)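 Single oral dose of 15 mg/kg in Sprague-Dawley rats. Blood was drawn from the orbital venous plexus at several time points and plasma drug levels were quantified by LC/MS/MS, from which the pharmacokinetic parameters were obtained.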

[2] = Tmax in Sprague-Dawley rat at 15 mg/kg, po by LC/MS/MS analysis; type: ADME, organism-based; set-up: dose 15 mg/kg, route oral; conditions: in vivo; in short: as §1
[3] = Cmax in Sprague-Dawley rat at 15 mg/kg, po by LC/MS/MS analysis; type: ADME, organism-based; set-up: dose 15 mg/kg, route oral; conditions: in vivo; in short: as §1
[4] = AUC (0 to infinity) in Sprague-Dawley rat at 15 mg/kg, po by LC/MS/MS analysis; type: ADME, organism-based; set-up: time infinity, dose 15 mg/kg, route oral; conditions: plasma; in short: as §1
Cryptococcus neoformans [5] = assay: Ratio of fluconazole MIC80 to compound MIC80 for Cryptococcus neoformans; type: functional
Cryptococcus neoformans [6] = assay: Antifungal activity against Cryptococcus neoformans after 72 hrs by NCCLS method; type: functional
In short: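 NCCLS serial-dilution MIC assay in 96-well plates against an ATCC or clinical yeast isolate. Test agents were taken up in DMSO and diluted serially in growth medium. Plates were held at 35 °C and growth was scored at 72 h. MIC80 is the lowest concentration reducing turbidity by at least 80% compared with the control culture.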

Candida tropicalis = assay: Antifungal activity against Candida tropicalis after 24 hrs by NCCLS method; type: functional
In short: (§2)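 Broth microdilution in 96-well plates following NCCLS recommendations, using ATCC strains or clinical isolates. Compounds were dissolved in DMSO and serially diluted in growth medium. Yeast plates were incubated at 35 °C and read at 24 h. MIC80 is the lowest concentration giving turbidity of […] inhibition relative to the drug-free growth control.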

Aspergillus fumigatus = assay: Antifungal activity against Aspergillus fumigatus after 7 days by NCCLS method; type: functional; conditions: 168 h
In short: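 Microtest-plate serial dilution per NCCLS, with the strain taken from ATCC or a clinical source. Compounds were prepared in DMSO and serially diluted in growth medium. Growth was read after 7 days. The endpoint is the lowest concentration producing ≥80% turbidity inhibition versus the untreated growth control.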

Candida albicans = assay: Antifungal activity against Candida albicans after 24 hrs by NCCLS method; type: functional; in short: as §2
Trichophyton rubrum [7] = assay: Ratio of fluconazole MIC80 to compound MIC80 for Trichophyton rubrum; type: functional
Trichophyton rubrum [8] = assay: Antifungal activity against Trichophyton rubrum by NCCLS method; type: functional
In short: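 Dermatophyte MIC by NCCLS broth serial dilution in 96-well plates, using an ATCC or clinical isolate. DMSO solutions were serially diluted in growth medium and incubated at 28 °C.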

[9] = Cryptococcus neoformans, 72 h, read-out: MIC80
[10] = Candida albicans, 24 h, read-out: MIC80

| SMILES | half-life [1] | Tmax [2] | Cmax [3] | AUC(0-inf) [4] | Ratio (Cryptococcus neoformans [5]) | MIC80 (Cryptococcus neoformans [6]) | MIC80 (Candida tropicalis) | MIC80 (Aspergillus fumigatus) | MIC80 (Candida albicans) | Ratio (Trichophyton rubrum [7]) | MIC80 (Trichophyton rubrum [8]) | MIC80 (Cryptococcus neoformans [6]; [9]) | MIC80 (Candida albicans; [10]) |
| --- | --- | --- | --- | --- | --- | --- | --- | --- | --- | --- | --- | --- | --- |
| CN(Cc1ccc(I)cc1)CC(O)(Cn1cncn1)c1ccc(F)cc1F (stereo not drawn) | 1.38 h | 0.9 h | 297 ng/mL | 546 ng·h/mL |  |  |  |  |  |  |  |  |  |
| OC(CN1CCN(Cc2nc3ccccc3s2)CC1)(Cn1cncn1)c1ccc(F)cc1F (racemic) | 1.27 h | 0.8 h | 508 ng/mL | 1420 ng·h/mL | 125 | 0.016 µg/mL (≈ 0.034 µM) | 0.004 µg/mL (≈ 0.0085 µM) | 64 µg/mL (≈ 136 µM) | 0.016 µg/mL (≈ 0.034 µM) | 16 | 0.0625 µg/mL (≈ 0.133 µM) |  |  |
| CN(Cc1cccs1)CC(O)(Cn1cncn1)c1ccc(F)cc1F (racemic) |  |  |  |  | 125 |  | 0.125 µg/mL (≈ 0.343 µM) | 16 µg/mL (≈ 43.9 µM) |  |  | 1 µg/mL (≈ 2.74 µM) | 0.016 µg/mL (≈ 0.0439 µM) | 1 µg/mL (≈ 2.74 µM) |
| CN(Cc1ccco1)CC(O)(Cn1cncn1)c1ccc(F)cc1F (racemic) |  |  |  |  | 32 |  | 0.016 µg/mL (≈ 0.0459 µM) | 64 µg/mL (≈ 184 µM) |  |  | 1 µg/mL (≈ 2.87 µM) | 0.0625 µg/mL (≈ 0.179 µM) | 0.0625 µg/mL (≈ 0.179 µM) |
| CN(Cc1ccc2ccccc2n1)CC(O)(Cn1cncn1)c1ccc(F)cc1F (racemic) |  |  |  |  | 8 |  | 1 µg/mL (≈ 2.44 µM) | > 64 µg/mL |  |  | 4 µg/mL (≈ 9.77 µM) | 0.25 µg/mL (≈ 0.611 µM) | 4 µg/mL (≈ 9.77 µM) |
| CN(Cc1ccccn1)CC(O)(Cn1cncn1)c1ccc(F)cc1F (racemic) |  |  |  |  | 8 |  | 0.0625 µg/mL (≈ 0.174 µM) | > 64 µg/mL |  |  | 4 µg/mL (≈ 11.1 µM) | 0.25 µg/mL (≈ 0.696 µM) | 1 µg/mL (≈ 2.78 µM) |
| CN(Cc1nc2ccccc2[nH]1)CC(O)(Cn1cncn1)c1ccc(F)cc1F (racemic) |  |  |  |  |  |  | 0.25 µg/mL (≈ 0.627 µM) | > 64 µg/mL |  |  | > 64 µg/mL | 16 µg/mL (≈ 40.2 µM) | 4 µg/mL (≈ 10 µM) |
| OC(CN1CCN(Cc2cccs2)CC1)(Cn1cncn1)c1ccc(F)cc1F (racemic) |  |  |  |  | 8 |  | 0.016 µg/mL (≈ 0.0381 µM) | 16 µg/mL (≈ 38.1 µM) |  |  | 4 µg/mL (≈ 9.54 µM) | 0.25 µg/mL (≈ 0.596 µM) | 0.0625 µg/mL (≈ 0.149 µM) |
| OC(CN1CCN(Cc2ccc3ccccc3n2)CC1)(Cn1cncn1)c1ccc(F)cc1F (racemic) |  |  |  |  | 32 |  | 0.016 µg/mL (≈ 0.0344 µM) | 2 µg/mL (≈ 4.31 µM) |  |  | 0.25 µg/mL (≈ 0.538 µM) | 0.0625 µg/mL (≈ 0.135 µM) | 1 µg/mL (≈ 2.15 µM) |
| OC(CN1CCN(Cc2ccccn2)CC1)(Cn1cncn1)c1ccc(F)cc1F (racemic) |  |  |  |  | 2 |  | 1 µg/mL (≈ 2.41 µM) | 16 µg/mL (≈ 38.6 µM) |  |  | 1 µg/mL (≈ 2.41 µM) | 1 µg/mL (≈ 2.41 µM) | 0.0625 µg/mL (≈ 0.151 µM) |
| OC(CN1CCN(Cc2nc3ccccc3[nH]2)CC1)(Cn1cncn1)c1ccc(F)cc1F (racemic) |  |  |  |  |  |  | 1 µg/mL (≈ 2.21 µM) | > 64 µg/mL |  |  | 64 µg/mL (≈ 141 µM) | 16 µg/mL (≈ 35.3 µM) | 4 µg/mL (≈ 8.82 µM) |
| OC(CN1CCN(Cc2nc3ccccc3o2)CC1)(Cn1cncn1)c1ccc(F)cc1F (racemic) |  |  |  |  | 32 |  | 0.004 µg/mL (≈ 0.0088 µM) | 0.25 µg/mL (≈ 0.55 µM) |  | 4 | 0.25 µg/mL (≈ 0.55 µM) | 0.0625 µg/mL (≈ 0.138 µM) | 0.0625 µg/mL (≈ 0.138 µM) |
| OC(CN1CCN(Cc2nc3ccccc3s2)CC1)(Cn1cncn1)c1ccc(F)cc1F (single isomer, unassigned; (+)) |  |  |  |  |  | 0.0625 µg/mL (≈ 0.133 µM) |  |  | 0.0625 µg/mL (≈ 0.133 µM) |  |  |  |  |
| OC(CN1CCN(Cc2nc3ccccc3s2)CC1)(Cn1cncn1)c1ccc(F)cc1F (stereo in doubt; (-)-8f) |  |  |  |  |  | <0.016 µg/mL |  |  | <0.016 µg/mL |  |  |  |  |
| OC(Cn1cncn1)(Cn1cncn1)c1ccc(F)cc1F [FLUCONAZOLE] |  |  |  |  |  |  | 4 µg/mL (≈ 13.1 µM) | > 64 µg/mL |  |  | 1 µg/mL (≈ 3.27 µM) | 2 µg/mL (≈ 6.53 µM) | 0.25 µg/mL (≈ 0.816 µM) |
